This note sets out measurements from ChEMBL document CHEMBL4257564, “Rational Design, Synthesis, and Pharmacological Characterization of Novel Ghrelin Receptor Inverse Agonists as Potential Treatment against Obesity-Related Metabolic Diseases” (J Med Chem, 2018).

Series [1] in a line: Clearance in mouse liver microsomes at 0.625 uM preincubated for 5 mins followed by NADPH addition and measured after 60 mins by LC-MS/MS analysis. Type of series: ADME, microsome. Particulars: read-out: CLH. In a few lines:
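Liver microsomes (0.625 mg/mL protein) in 50 mM potassium phosphate pH 7.4 with 0.625 µM test item, prewarmed 5 min at 37 °C. Reaction started with NADPH (5 mM solution). Samples taken at 0, 5, 15, 30 and 60 min into cold MeCN with internal standard, analysed by LC-MS/MS. Intrinsic clearance derived by the half-life approach.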
For orientation: Microsomes from liver hold many membrane-bound enzymes, among them those of drug oxidation.

In series [2] the test system is Mus musculus. As to the kind of experiment: Anti-obesity activity in C57BL/6J mouse assessed as inhibition of anamorelin-induced increase in food intake by measuring cumulative food intake at 10 mg/kg, ip pretreated for 10 mins followed by anamorelin addition and measured after 4 hrs post dose (reference value: 2.09 +/- 0.08 g). Type of series: functional. In a few lines:
(§1)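 Male C57BL/6J mice (18–22 g at arrival), fed ad libitum. Dosed 10 mg/kg i.p. at t = 0 in 10% DMAC/6% Solutol HS 15/84% PBS, then anamorelin 30 mg/kg p.o. (0.5% CMC) at 10 min. Cumulative food intake recorded at 1, 2, 4, 8 and 24 h; n=6 per group; mean ± SEM; ANOVA with Dunnett test versus vehicle+anamorelin.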

In series [3] the test system is Mus musculus. In words: Anti-obesity activity in C57BL/6J mouse assessed as inhibition of anamorelin-induced increase in food intake by measuring cumulative food intake at 10 mg/kg, ip pretreated for 10 mins followed by anamorelin addition and measured after 24 hrs post dose (reference value: 8.31 +/- 0.2 g). Type of series: functional. A digest of the protocol:
as §1

Series [4] deals with Mus musculus. As to the kind of experiment: Anti-obesity activity in C57BL/6J mouse assessed as inhibition of anamorelin-induced increase in food intake by measuring cumulative food intake at 30 mg/kg, po pretreated for 10 mins followed by anamorelin addition and measured after 1 hr post dose (reference value: 0.63 +/- 0.04 g).
Series [5] addresses Growth hormone secretagogue receptor type 1 (Homo sapiens, UniProt Q92847). In words: Agonist activity at recombinant human GHSR1a expressed in HEK293 cells assessed as induction of intracellular calcium release after 15 mins by FLIPR assay. In kind it is functional, cell-based. As to conditions: hek293. A digest of the protocol: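 HEK293 cells stably expressing human GHSR1a, seeded 24 h before the run, then loaded with calcium dye for 30-60 min at room temperature or 37 °C. DMSO-dissolved compounds were added and intracellular calcium release was monitored by FLIPR fluorescence.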
A general note: A change in cytosolic calcium serves as a functional read-out for many receptors and channels.

Series [6] can be described thus: Protein binding in dog plasma at 1 uM after 6 hrs by equilibrium dialysis. Type of series: ADME, cell-free, Canis lupus familiaris. As to conditions: read-out: PPB. A digest of the protocol:
(§2)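 Compound spiked at 1.0 µM final (0.5% DMSO) into plasma. Equilibrium dialysis against DPBS pH 7.4 across a 12–14 kD membrane for 6 h at 37 °C, in triplicate. Buffer-only controls used for nonspecific binding. Unbound fraction = acceptor/donor concentration by LC-MS/MS; reported as % bound.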
(Equilibrium dialysis compares concentrations on both sides of a semipermeable membrane.)

The subject of series [7] is Mus musculus. In words: Anti-obesity activity in C57BL/6J mouse assessed as inhibition of anamorelin-induced increase in food intake by measuring cumulative food intake at 30 mg/kg, po pretreated for 10 mins followed by anamorelin addition and measured after 4 hrs post dose (reference value: 2.09 +/- 0.08 g).
A short description of series [8]: Protein binding in mouse plasma at 1 uM after 6 hrs by equilibrium dialysis. Type of series: ADME, cell-free. As to conditions: read-out: PPB (converted). A digest of the protocol:
as §2

Series [9] in a line: Half life in rat at 3 mg/kg, po via gavage by LC-MS/MS analysis. In kind it is ADME, organism-based. As to conditions: in vivo. In a few lines: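 Rats given 3 mg/kg by oral gavage as a suspension in 2% DMSO/98% of 0.5% CMC. EDTA plasma sampled at 0.25–24 h and analysed by LC-MS/MS. Bioavailability estimated against the 3 mg/kg i.v. arm.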

By half-life is commonly meant the time needed for the level to fall by half in the phase considered. A higher half-life goes with slow decline.

Growth hormone secretagogue receptor type 1, sequence (Q92847 whole entry): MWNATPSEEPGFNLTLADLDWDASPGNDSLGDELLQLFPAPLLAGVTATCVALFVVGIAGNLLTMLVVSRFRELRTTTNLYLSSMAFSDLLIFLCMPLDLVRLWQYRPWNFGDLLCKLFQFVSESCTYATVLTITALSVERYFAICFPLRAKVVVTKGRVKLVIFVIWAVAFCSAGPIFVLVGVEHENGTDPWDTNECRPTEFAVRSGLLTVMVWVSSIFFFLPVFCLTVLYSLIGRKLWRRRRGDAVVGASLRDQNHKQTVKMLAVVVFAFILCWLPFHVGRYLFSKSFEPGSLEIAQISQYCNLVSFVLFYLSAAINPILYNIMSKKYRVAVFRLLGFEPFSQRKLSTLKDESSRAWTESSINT

For the molecule `Cc1cc(-c2ccc3c(c2)CC[C@H]3N2CCC(N(C)C(=O)N[C@@H](C)c3ccc(C#CC4CC4)c(Cl)c3Cl)CC2)ncn1`, the microsomal CLint at 0.625 µM in [1] is less than 10 µL/min/mg. In addition, the Activity in the series with Mus musculus [2] was 1.66 g; with Mus musculus [3] it was 7.63 g; in the series with Mus musculus [4], 0.22 g; with Mus musculus [7], 1.45 g. In series [5], the EC50 entry is reported as “Not Active”. The fraction unbound at 6 h, 1 µM in series [6] was 0.0001; in series [8] it was 0.0002. The half-life in series [9] was 15.8 h.
